Screening results: PubChem BioAssay, several laboratories
UBC13 polyUb – inhibitors of human UBC13 polyubiquitin chain formation | P61088 | TR-FRET | inhibition, % at 20 µM | hit rate 0.47% among 330,000; in the data active = inhibition above about 45%, passing the limit was not always enough
Target sequence (P61088 whole entry, looked up): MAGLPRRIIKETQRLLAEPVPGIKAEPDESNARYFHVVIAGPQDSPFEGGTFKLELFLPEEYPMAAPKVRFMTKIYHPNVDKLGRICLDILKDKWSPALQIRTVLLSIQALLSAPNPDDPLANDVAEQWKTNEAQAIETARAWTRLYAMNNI
CTSL1 counter – blocks F. hepatica cathepsin L1 in PFM18AAP counter-screen. recombinant F. hepatica cathepsin L1, Z-Leu-Arg-MCA fluorescence. inhibition, % at 5.96 µM. hit rate 0.49% among 300,000;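 active = inhibition above the mean of all tested compounds plus 3 SD, set per screening campaign, cut at about 17% in these data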;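 also: 0% = plate median of test compound wells and 100% = 1 µM Z-Phe-Ala-diazomethylketone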
PP1 counter – counter-screen for PP5 inhibitors: inhibitors of human PP1-alpha; purified PP1alpha, OMFP fluorescence; AID 2235; P62136; inhibition, % at 6.7 µM; hit rate 0.9% among 320,000;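 active = inhibition above the mean inhibition of all tested compounds plus 3 SD, computed separately for each screening campaign, cut at about 15% in these data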
Target sequence (P62136 whole entry, looked up): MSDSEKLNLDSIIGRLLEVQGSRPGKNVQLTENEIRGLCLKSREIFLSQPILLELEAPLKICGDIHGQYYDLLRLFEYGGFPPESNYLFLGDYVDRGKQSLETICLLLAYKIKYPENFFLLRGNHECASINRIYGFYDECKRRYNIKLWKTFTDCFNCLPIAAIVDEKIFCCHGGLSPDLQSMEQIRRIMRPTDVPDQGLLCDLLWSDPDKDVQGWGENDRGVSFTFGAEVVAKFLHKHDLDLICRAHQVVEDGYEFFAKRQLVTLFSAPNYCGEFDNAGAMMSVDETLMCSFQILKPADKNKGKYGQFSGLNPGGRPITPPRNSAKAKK
UCH37 inh – blocks the human deubiquitinase UCH37 | purified proteasome/UCH37, Ub-AMC cleavage fluorescence | inhibition, % (test concentration not listed) | hit rate 0.33% among 330,000 | AID 588478;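 active = mean inhibition over replicate wells above about 20%, limit read from the data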;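 also: 0% = compound-free wells with enzyme and 100% = wells lacking proteasome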
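Test system – human UCH37 enzyme supplied as purified proteasome complex · Incubation – 30 min preincubation with enzyme, 25 min cleavage at room temperature · Detection – AMC fluorescence from Ub-AMC cleavage, excitation 355 nm, emission 460 nm · Benchmarks – no-proteasome wells (full inhibition) and compound-free wells (no inhibition)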
PP5 primary – inhibitors of human protein phosphatase 5 (PP5) | P53041 | purified PP5c, OMFP substrate fluorescence | inhibition, % at 6.7 µM | hit rate 0.18% among 320,000;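 active = inhibition above the campaign's mean inhibition across all tested compounds plus 3 SD, cut at about 9.5% in these data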;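 also: 0% = DMSO only and 100% = 100 µM cantharidin control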
PREPL inh – inhibitors of human prolyl oligopeptidase-like enzyme PREPL; Q4J6C6; recombinant PREPL, fluorescence polarization activity-based probe; inhibition, % at 5.96 µM; hit rate 0.68% among 320,000; AID 2751; in the data active = inhibition above about 43%;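 also: 0% = enzyme with DMSO and 100% = wells lacking enzyme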
PP1 confirm – human PP1 phosphatase inhibition, confirmation | purified PP1alpha, OMFP substrate fluorescence | inhibition, % at 6.7 µM | shares compounds with PP1 counter | hit rate 52% among 1,900;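 active = mean PP1 inhibition above a set limit taken from the earlier primary screen, cut at about 15% in these data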
PP5 inh counter – PP5 phosphatase inhibition, counter-screen for PP1 inhibitors | shares compounds with PP1 counter | purified PP5c, OMFP fluorescence | inhibition, % at 6.7 µM | hit rate 4% among 1,900;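 active = mean PP5 inhibition over triplicate wells above about 9.5% taken from the earlier PP1 screen, limit read from the data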
Active calls of the source: *; i = inactive; x = no result given. An excerpt weighted towards active compounds, which were near 2.3% of everything screened.

SMILES | UBC13 polyUb | CTSL1 counter | PP1 counter | UCH37 inh | PP5 primary | PREPL inh | PP1 confirm | PP5 inh counter
COc1cc([N+](=O)[O-])cc(/C=N/NC(=O)C(C)Nc2cccc3ccccc23)c1O (stereo not given) | -46 | -2 | 23* | x | 2 | 15 | 33* | -2
COc1cc(/C=C2\SC(N)=NC2=O)ccc1OCC(=O)Nc1ccc(C)cc1 | -5 | 1 | 21* | 1 | 1 | 2 | 18* | 1
CCn1cnc2cc(NS(=O)(=O)c3ccc(C)cc3)ccc21 | 0 | -2 | -5 | 4 | 6 | 4 | x | x
COc1cnc(-c2ccccn2)nc1Oc1ccc(Cl)c2ccccc12 | 14 | 6 | 50* | 3 | 7 | 31 | 43* | 1
O=C(O)C1C2CCC(O2)C1C(=O)Nc1ccc(O)cc1 (stereo not given) | -15 | 4 | 27* | 0 | 43* | 17 | 5 | 18*
COc1cccc(C=NNC(=O)c2cc3c(OC)cccc3[nH]2)c1OC | x | x | x | -3 | x | x | x | x
CCCOc1cccc(C2C(C(=O)c3ccc(C)o3)=C(O)C(=O)N2CCN2CCOCC2)c1 (stereo not given) | -19 | 3 | 6 | 13 | 0 | 3 | x | x
COc1cccc(C(=O)NN=c2sc3ccccc3n2C)c1 | x | x | x | 4 | x | x | x | x
O=C(Cc1ccc(S(=O)(=O)N2CCOCC2)s1)N(Cc1ccccc1)c1ccccc1 | -4 | -6 | 58* | 2 | 1 | 10 | 4 | -2
Cc1ccc(C)c(C(C)NC(=O)C2C3CCC(O3)C2C(=O)O)c1 (stereo not given) | -2 | 5 | 80* | x | 82* | 0 | 33* | 43*
CC(=NNC(=O)CCc1ccccc1)C1C(=O)c2ccccc2C1=O | x | x | x | 9 | x | x | x | x
CCc1cc2c(=O)c(-c3nc(C)cs3)coc2cc1O | 0 | 5 | 20* | 4 | 0 | 14 | 12 | -4
Cc1csc(=NN=Cc2cccc([N+](=O)[O-])c2)n1Cc1ccco1 | x | x | x | 2 | x | x | x | x
Cc1ccc(S(=O)(=O)NN=Cc2ccc3c(c2)OCO3)c(C)c1 | x | x | x | 2 | x | x | x | x
NC(=NOC(=O)c1ccc([N+](=O)[O-])cc1)c1ccc(Br)cc1 | x | x | x | 6 | x | x | x | x
CCC(=O)c1ccc(OCC(=O)Nc2nc(-c3cccnc3)cs2)cc1 | -10 | -1 | 18* | 5 | 0 | 4 | 29* | -6
Cc1ccc(Nc2nc(N)c3ccccc3n2)cc1Cl | 33 | 0 | 7 | -23 | 3 | 34 | x | x
CC1=C(C(=O)Nc2ccccc2)C(c2ccc(C)cc2)N=C(Nc2nc3ccccc3o2)N1 (stereo not given) | 23 | 2 | 23* | -140 | -2 | 0 | 25* | 0
CC(=NNC(=O)C(=O)Nc1c(C)n(C)n(-c2ccccc2)c1=O)c1ccncc1 | x | x | x | 4 | x | x | x | x
O=C(Nc1ccccc1N1CCN(C(=O)c2ccc(Cl)cc2)CC1)c1cc(Br)ccc1Cl | -16 | 1 | 18* | 3 | 0 | 9 | 9 | -3
O=C1CC(=C2c3ccccc3-c3ccccc32)C(=O)N1CCCCN1CCN(c2ccccc2)CC1 | -9 | 4 | 26* | 8 | 0 | 0 | 28* | -3
Cc1cc(C)n2nc(CC#N)c(C#N)c2n1 | 10 | 7 | 0 | -31 | -9 | 18 | x | x
Cc1ccc(C(=O)Nn2c(C)nc3ccccc3c2=O)cc1C | 11 | -2 | -5 | 6 | 3 | 6 | x | x
COc1cc(C=NNC(=O)CNC(=O)c2ccncc2)ccc1OC(C)=O | x | x | x | 5 | x | x | x | x
COc1cnc(-c2ccccn2)nc1Oc1ccccc1Cl | -7 | 1 | 30* | -1 | -1 | 35 | 38* | 1
Nc1nc(SCC(=O)Nc2ccc([N+](=O)[O-])cc2)[nH]c(=O)c1NC(=O)c1ccc(Br)cc1 | -16 | 5 | 19* | 4 | 0 | -6 | 23* | -3
NC(=S)NN=Cc1ccc(C=NNC(N)=S)cc1 | x | x | x | -5 | x | x | x | x
COc1ccc(C=NOC(=O)Nc2ccc(Cl)cc2)c(OC)c1 | x | x | x | 1 | x | x | x | x
Cc1cc(C)n(-c2nc(Nc3ccccc3C(F)(F)F)nc(-n3nc(C)cc3C)n2)n1 | -1 | 7 | 30* | 0 | 5 | -6 | 17* | 2
